Data set [1] deals with T1, GAR transformylase/AICAR transformylase (Homo sapiens) (UniProt P31939+P22102). Kind of data set: Inhibition of GARFTase/AICARFTase in human KB cells expressing RFC/FR-alpha/PCFT assessed as cell growth inhibition measured after 96 hrs in presence of 10 uM thymidine by Cell-Titer Blue fluorescence analysis. It is filed as cell-based.
The target of data set [2] is T2, Proton-coupled folate transporter (Homo sapiens) (UniProt Q96NT5).
T2 sequence (whole entry): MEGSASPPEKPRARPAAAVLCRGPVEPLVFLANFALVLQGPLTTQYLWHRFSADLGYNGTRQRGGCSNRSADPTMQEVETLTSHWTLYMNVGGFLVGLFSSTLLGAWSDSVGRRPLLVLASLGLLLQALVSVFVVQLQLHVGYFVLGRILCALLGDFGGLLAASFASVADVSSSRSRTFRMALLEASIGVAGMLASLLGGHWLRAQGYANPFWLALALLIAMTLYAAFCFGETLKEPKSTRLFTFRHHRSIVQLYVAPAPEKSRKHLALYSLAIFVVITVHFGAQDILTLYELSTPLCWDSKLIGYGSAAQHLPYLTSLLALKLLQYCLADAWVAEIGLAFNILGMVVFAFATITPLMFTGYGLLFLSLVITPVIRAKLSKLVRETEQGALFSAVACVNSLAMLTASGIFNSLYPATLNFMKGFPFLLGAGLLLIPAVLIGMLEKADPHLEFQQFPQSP
Kind of data set: Inhibition of [3H]MTX uptake at human PCFT expressed in Chinese hamster R2/PCFT4 cells at 10 uM and pH 6.8 measured after 5 mins. It is filed as cell-based.

The nature of data set [3]: Toxicity in folate-deficient diet fed SCID mouse xenografted with human IGROV1 cells assessed as body weight loss at 96 and 150 mg/kg, iv administered […] post 2 days of tumor implantation measured after 48 hrs of last dosage. It is filed as organism-based. The conditions noted are these: in vivo. In a few lines: (§1)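 Female NCR SCID mice (11 weeks old, ~20 g) are fed a folate-deficient diet from 14 days before implant. IGROV1 fragments (30–60 mg) are trocar-implanted subcutaneously in both flanks, and mice are randomised at 5/group. Tail-vein dosing starts on day 2: 28 mg/kg/inj Q3dx5, or 96 or 150 mg/kg/inj Q3dx4. Vehicle is 5% ethanol, 1% Tween-80, 0.5% NaHCO3 in water at pH 6.5. Caliper tumor mass is (a×b²)/2, T/C is taken when controls reach 700–1200 mg, and weights are recorded daily.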
On the technique in general: In xenograft studies the graft and the host belong to different species.

A short description of data set [4]: Toxicity in folate-deficient diet fed SCID mouse xenografted with human IGROV1 cells assessed as body weight loss at 28 mg/kg, iv administered […] post 2 days of tumor implantation measured after 48 hrs of last dosage. The conditions noted are these: in vivo. It is filed as organism-based. The procedure, abridged:
as §1

In data set [5] the test system is IGROV-1. The experiment in a line: Antitumor activity against human IGROV1 cells xenografted into folate-deficient diet fed SCID mouse assessed as tumor growth at 150 mg/kg, iv administered […] post 2 days of tumor implantation measured on day 20 relative to control. It is filed as functional. The procedure, abridged: as §1
In data set [6] the target is T2, Proton-coupled folate transporter (Homo sapiens). Kind of data set: Inhibition of [3H]MTX uptake at human PCFT expressed in Chinese hamster R2/PCFT4 cells at 1 uM and pH 5.5 measured after 5 mins. Format: cell-based.
For a further data set, the system named is KB. The experiment in a line: Antiproliferative activity against human KB cells expressing human RFC/FR-alpha/PCFT assessed as reduction in cell viability measured after 96 hrs by Cell-Titer Blue fluorescence analysis. Format: functional, cell-based.
Data set [7] concerns IGROV-1. Kind of data set: Antiproliferative activity against human IGROV1 cells expressing human FR-alpha/PCFT assessed as reduction in cell viability measured after 96 hrs in presence of folic acid by Cell-Titer Blue fluorescence analysis. It is filed as functional, cell-based. The conditions noted are these: IGROV-1, 96 h.
In data set [8] the target is T1, GAR transformylase/AICAR transformylase (Homo sapiens). The experiment in a line: Inhibition of GARFTase/AICARFTase in human KB cells expressing RFC/FR-alpha/PCFT assessed as cell growth inhibition measured after 96 hrs in presence of 60 uM adenosine by Cell-Titer Blue fluorescence analysis. It is filed as cell-based.
Data set [9] can be described thus: Cytotoxicity in PCFT-null Chinese hamster R2 cells assessed as reduction in cell viability measured after 96 hrs by Cell-Titer Blue fluorescence analysis. It is filed as cell-based. The conditions noted are these: Cricetulus griseus, R2, 96 h.
A short description of data set [10]: Cytotoxicity in RFC-null Chinese hamster R2 cells assessed as reduction in cell viability measured after 96 hrs by Cell-Titer Blue fluorescence analysis. The conditions noted are these: Cricetulus griseus, R2, 96 h. Format: cell-based.
In data set [11] the test system is IGROV-1. Kind of data set: Antitumor activity against human IGROV1 cells xenografted into folate-deficient diet fed SCID mouse assessed as tumor cell kill at 150 mg/kg, iv administered […] post 2 days of tumor implantation measured on day 20. Format: functional.
The test system of data set [12] is IGROV-1. The experiment in a line: Antitumor activity against human IGROV1 cells xenografted into folate-deficient diet fed SCID mouse assessed as tumor growth delay at 150 mg/kg, iv administered […] post 2 days of tumor implantation. It is filed as functional. The procedure, abridged: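 Female NCR SCID mice, 11 weeks, ~20 g, on folate-deficient or standard diet from 14 days pre-implant; bilateral s.c. IGROV1 fragments (30–60 mg); 5 mice/group; tail-vein dosing from day 2 (Q3d schedules) in 5% ethanol, 1% Tween-80, 0.5% NaHCO3, water, pH 6.5; caliper mass (a×b²)/2; T/C and T−C delay.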

Data set [13] has as its target Bifunctional purine biosynthesis protein ATIC (Homo sapiens) (UniProt P31939). Kind of data set: Inhibition of AICARFTase in human KB cells expressing RFC/FR-alpha/PCFT assessed as cell growth inhibition measured after 96 hrs in presence of 320 uM AICA by Cell-Titer Blue fluorescence analysis. It is filed as cell-based.

Activity calls are given as the source filed them. The rule behind the calls is not given here. Some results are limits rather than exact numbers.

One may read the inhibition as the relative decrease from the control value, in per cent. For orientation: T/C means the result in the treated group divided by that in the control group, in per cent. The term IC50 denotes the midpoint of a concentration-inhibition curve.

T1 sequence (P22102 whole entry, looked up): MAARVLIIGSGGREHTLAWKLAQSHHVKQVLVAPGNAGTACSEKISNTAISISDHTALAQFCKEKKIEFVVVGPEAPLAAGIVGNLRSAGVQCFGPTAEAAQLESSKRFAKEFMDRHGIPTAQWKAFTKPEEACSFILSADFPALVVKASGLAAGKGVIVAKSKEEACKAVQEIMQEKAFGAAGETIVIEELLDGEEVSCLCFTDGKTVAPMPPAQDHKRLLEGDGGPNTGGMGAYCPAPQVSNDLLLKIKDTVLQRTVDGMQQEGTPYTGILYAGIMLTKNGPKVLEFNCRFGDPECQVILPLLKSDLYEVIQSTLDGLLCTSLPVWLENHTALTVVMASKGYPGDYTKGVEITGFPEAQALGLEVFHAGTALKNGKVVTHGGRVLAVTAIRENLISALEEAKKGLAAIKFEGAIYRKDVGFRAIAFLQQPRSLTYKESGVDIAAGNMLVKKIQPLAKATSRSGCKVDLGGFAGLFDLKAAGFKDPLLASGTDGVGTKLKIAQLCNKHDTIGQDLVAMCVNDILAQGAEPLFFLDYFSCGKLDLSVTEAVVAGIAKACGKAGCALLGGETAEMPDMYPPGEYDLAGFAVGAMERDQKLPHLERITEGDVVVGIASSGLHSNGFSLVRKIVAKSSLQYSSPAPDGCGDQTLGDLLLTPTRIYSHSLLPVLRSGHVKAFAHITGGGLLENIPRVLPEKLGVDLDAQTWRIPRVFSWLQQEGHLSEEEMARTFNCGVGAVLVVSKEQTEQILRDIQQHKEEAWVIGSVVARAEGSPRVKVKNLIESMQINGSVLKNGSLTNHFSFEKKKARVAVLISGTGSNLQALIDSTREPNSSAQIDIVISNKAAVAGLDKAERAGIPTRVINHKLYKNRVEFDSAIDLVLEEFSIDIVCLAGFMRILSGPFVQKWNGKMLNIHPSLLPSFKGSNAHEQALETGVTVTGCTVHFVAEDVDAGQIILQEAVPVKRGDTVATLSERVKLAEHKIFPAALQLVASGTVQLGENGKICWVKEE
T1 sequence (P31939 whole entry, looked up): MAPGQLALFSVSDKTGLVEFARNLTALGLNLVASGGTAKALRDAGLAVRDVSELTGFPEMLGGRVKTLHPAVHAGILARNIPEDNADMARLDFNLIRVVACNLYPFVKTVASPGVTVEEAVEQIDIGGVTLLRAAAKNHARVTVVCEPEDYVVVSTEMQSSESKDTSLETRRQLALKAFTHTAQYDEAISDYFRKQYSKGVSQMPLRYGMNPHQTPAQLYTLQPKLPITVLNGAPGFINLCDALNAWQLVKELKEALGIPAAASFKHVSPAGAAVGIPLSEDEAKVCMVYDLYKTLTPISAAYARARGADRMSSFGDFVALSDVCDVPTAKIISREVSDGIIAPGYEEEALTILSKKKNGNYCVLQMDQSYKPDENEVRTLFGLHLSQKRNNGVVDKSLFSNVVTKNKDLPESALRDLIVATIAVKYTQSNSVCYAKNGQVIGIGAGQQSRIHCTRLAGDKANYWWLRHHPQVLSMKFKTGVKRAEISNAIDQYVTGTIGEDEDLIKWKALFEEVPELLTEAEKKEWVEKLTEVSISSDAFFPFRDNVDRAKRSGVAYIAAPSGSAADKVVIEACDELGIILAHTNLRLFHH
Sequence of Bifunctional purine biosynthesis protein ATIC (Homo sapiens) (P31939 whole entry, looked up): as above

Regarding `Nc1nc2[nH]c(CCNc3ccc(C(=O)N[C@@H](CCC(=O)O)C(=O)O)cc3)cc2c(=O)[nH]1`, the inhibition result in data set [1] and in data set [13] was “Active” throughout. In addition, the inhibition in [2] fell in the range of 40 to 60%; in [6] it was 30 to 60%. For the same compound, the Activity result in data set [3] and in [4] was “Non-Toxic” in each case. Further, in the data set with IGROV-1 [5], the T/C is 12%. The IC50 in the data set with KB is 0.32 nM; in the data set with IGROV-1 [7], 872 nM; in data set [9], more than 1000 nM; in [10], more than 1000 nM. Also, the inhibition entry in data set [8] was “inactive”. Besides, the LCK in the data set on IGROV-1 [11] came out at 2.3. The Time with IGROV-1 [12] is 15 days.

Values taken from ChEMBL document CHEMBL4431326, “Tumor Targeting with Novel 6-Substituted Pyrrolo [2,3-d] Pyrimidine Antifolates with Heteroatom Bridge Substitutions via Cellular Uptake by Folate Receptor α and the Proton-Coupled Folate Transporter and Inhibition of de Novo Purine Nucleotide Biosynthesis” (J Med Chem, 2016).
